Reference: ChEMBL document CHEMBL3112482, “Nonclassical antifolates, part 5. Benzodiazepine analogs as a new class of DHFR inhibitors: synthesis, antitumor testing and molecular modeling study” (Eur J Med Chem, 2014)
pIC50: −log10 of the molar value.

What was measured:
[1] = Growth inhibition of human HOP92 cells at 10 uM after 48 hrs; type: functional; details: HOP-92, 48 h, read-out: GI
How it was run: (§1)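 Single-dose primary screen in the NCI 60 human tumour cell line panel, run at the NCI facility. The panel covers nine subpanels: leukaemia, non-small cell lung, colon, CNS, melanoma, ovarian, renal, prostate and breast. Read-out was percent growth of treated cells, shown as a mean graph and reported as percent growth inhibition.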

SF-295 = assay: Growth inhibition of human SF295 cells at 10 uM after 48 hrs; type: functional; details: SF-295, 48 h, read-out: GI
How it was run: (§2)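 NCI 60-cell-line disease-oriented human tumor panel, single-dose primary screen at 10 µM. Data given as mean-graph percent growth of treated cells, reported as percent growth inhibition (GI %).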

TK-10 = assay: Growth inhibition of human TK10 cells at 10 uM after 48 hrs; type: functional; details: TK-10, 48 h, read-out: GI; how it was run: as §2
SK-OV-3 = assay: Growth inhibition of human SKOV3 cells at 10 uM after 48 hrs; type: functional; details: SK-OV-3, 48 h, read-out: GI; how it was run: as §2
SK-MEL-2 = assay: Growth inhibition of human SK-MEL-2 cells at 10 uM after 48 hrs; type: functional; details: SK-MEL-2, 48 h, read-out: GI; how it was run: as §2
T47D = assay: Growth inhibition of human T47D cells at 10 uM after 48 hrs; type: functional; details: read-out: GI; how it was run: as §2
SK-MEL-5 = assay: Growth inhibition of human SK-MEL-5 cells at 10 uM after 48 hrs; type: functional; details: SK-MEL-5, 48 h, read-out: GI; how it was run: as §2
SR = assay: Growth inhibition of human SR cells at 10 uM after 48 hrs; type: functional; details: read-out: GI; how it was run: as §2
MDA-MB-435 = assay: Growth inhibition of human MDA-MB-435 cells at 10 uM after 48 hrs; type: functional; details: MDA-MB-435, 48 h, read-out: GI; how it was run: as §1
[2] = Cytotoxicity against human CNS cancer cells at 10 uM after 48 hrs; type: functional; details: Cancer cell lines
ACHN = assay: Growth inhibition of human ACHN cells at 10 uM after 48 hrs; type: functional; details: read-out: GI; how it was run: as §1
SK-MEL-28 = assay: Growth inhibition of human SK-MEL-28 cells at 10 uM after 48 hrs; type: functional; details: SK-MEL-28, 48 h, read-out: GI; how it was run: as §2
Dihydrofolate reductase = molecular target: T1, Dihydrofolate reductase (Bos taurus, UniProt P00376); assay: Inhibition of bovine liver DHFR measured for every 1 min of 10 mins
T1 sequence (P00376 whole entry): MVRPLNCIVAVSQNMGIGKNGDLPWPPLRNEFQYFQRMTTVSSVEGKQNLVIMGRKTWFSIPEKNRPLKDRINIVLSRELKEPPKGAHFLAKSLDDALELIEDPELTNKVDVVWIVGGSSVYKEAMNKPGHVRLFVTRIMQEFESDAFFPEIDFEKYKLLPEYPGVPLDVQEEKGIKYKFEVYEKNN

786-0 = assay: Growth inhibition of human 786-0 cells at 10 uM after 48 hrs; type: functional; details: 786-0, 48 h, read-out: GI; how it was run: as §1
[3] = Growth inhibition of human OVCAR5 cells at 10 uM after 48 hrs; type: functional; details: OVCAR-5, 48 h, read-out: GI; how it was run: as §1
NCI-H460 = assay: Growth inhibition of human NCI-H460 cells at 10 uM after 48 hrs; type: functional; details: NCI-H460, 48 h, read-out: GI; how it was run: as §1
[4] = Growth inhibition of human UACC257 cells at 10 uM after 48 hrs; type: functional; details: UACC-257, 48 h, read-out: GI; how it was run: as §2
[5] = Cytotoxicity against human breast cancer cells at 10 uM after 48 hrs; type: functional; details: Cancer cell lines; how it was run: as §1
IGROV-1 = assay: Growth inhibition of human IGROV1 cells at 10 uM after 48 hrs; type: functional; details: IGROV-1, 48 h, read-out: GI; how it was run: as §1
U-251 = assay: Growth inhibition of human U251 cells at 10 uM after 48 hrs; type: functional; details: U-251, 48 h, read-out: GI; how it was run: as §2
MCF7 = assay: Growth inhibition of human MCF7 cells at 10 uM after 48 hrs; type: functional; details: MCF7, 48 h, read-out: GI; how it was run: as §1
A498 = assay: Growth inhibition of human A498 cells at 10 uM after 48 hrs; type: functional; details: A498, 48 h, read-out: GI; how it was run: as §1
DU-145 = assay: Growth inhibition of human DU145 cells at 10 uM after 48 hrs; type: functional; details: DU-145, 48 h, read-out: GI; how it was run: as §1
SNB-75 = assay: Growth inhibition of human SNB75 cells at 10 uM after 48 hrs; type: functional; details: SNB-75, 48 h, read-out: GI; how it was run: as §2
SN12C = assay: Growth inhibition of human SN12C cells at 10 uM after 48 hrs; type: functional; details: read-out: GI; how it was run: as §2
[6] = Growth inhibition of human EKVX cells at 10 uM after 48 hrs; type: functional; details: read-out: GI; how it was run: as §1
[7] = Growth inhibition of human Hs 578T cells at 10 uM after 48 hrs; type: functional; details: read-out: GI; how it was run: as §1
[8] = Growth inhibition of human OVCAR4 cells at 10 uM after 48 hrs; type: functional; details: OVCAR-4, 48 h, read-out: GI; how it was run: as §1
MDA-MB-231 = assay: Growth inhibition of human MDA-MB-231 cells at 10 uM after 48 hrs; type: functional; details: MDA-MB-231, 48 h, read-out: GI; how it was run: as §1

SMILES: COc1ccc(/C=C2\CCCc3c2nc(C)nc3-c2ccc(OC)c(OC)c2)cc1OC
- inhibition of growth at 10 µM [1]: 69.9%
- inhibition of growth at 10 µM (SF-295): 97%
- inhibition of growth at 10 µM (TK-10): 87.8%
- inhibition of growth at 10 µM (SK-OV-3): 93%
- inhibition of growth at 10 µM (SK-MEL-2): 94.1%
- inhibition of growth at 10 µM (T47D): 88.8%
- inhibition of growth at 10 µM (SK-MEL-5): 93.8%
- inhibition of growth at 10 µM (SR): < 30%
- inhibition of growth at 10 µM (MDA-MB-435): 98.5%
- GI50 [2]: 34.2 µM
- TGI [2]: > 100 µM
- CC50 ([2]; read-out: LC50 (the source's name)): > 100 µM
- inhibition of growth at 10 µM (ACHN): 90.2%
- inhibition of growth at 10 µM (SK-MEL-28): 77%
- pIC50 (Dihydrofolate reductase): 7.00
- inhibition of growth at 10 µM (786-0): 90.8%
- inhibition of growth at 10 µM [3]: 95.3%
- inhibition of growth at 10 µM (NCI-H460): 99.4%
- inhibition of growth at 10 µM [4]: 79.8%
- GI50 [5]: 15.7 µM
- LC50 (concentration killing 50% of cells) [5]: 99.2 µM
- TGI [5]: 80.6 µM
- inhibition of growth at 10 µM (IGROV-1): 75.6%
- inhibition of growth at 10 µM (U-251): 81.8%
- inhibition of growth at 10 µM (MCF7): 73.7%
- inhibition of growth at 10 µM (A498): 94.1%
- inhibition of growth at 10 µM (DU-145): 92.7%
- inhibition of growth at 10 µM (SNB-75): 64.8%
- inhibition of growth at 10 µM (SN12C): 94.1%
- inhibition of growth at 10 µM [6]: < 30%
- inhibition of growth at 10 µM [7]: 41%
- inhibition of growth at 10 µM [8]: 79.1%
- inhibition of growth at 10 µM (MDA-MB-231): 92.9%
